Source: ChEMBL document CHEMBL1123657, “Anthrapyrazole anticancer agents. Synthesis and structure-activity relationships against murine leukemias” (J Med Chem, 1987)

Legend:
[1] = tested on: L1210; assay: Compound was tested in vitro against murine L1210 leukemia; IA means inactive.; type: functional, cell-based, Mus musculus
[2] = tested on: P388; assay: Activity against P388 leukemia cells in mice, by intraperitoneal dosing and net log tumor cell kill was reported; type: functional, Mus musculus
[3] = tested on: P388; assay: Inhibition of P388 leukemia cells in mice, measured as percent treated to the control values with the number of 30 day survivors; type: functional, Mus musculus
How it was run: (§1)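 P388 leukemia implanted ip in mice; drug given ip on days 1 and 5 (ip/ip; D1,5), dosed in mg/kg per injection. Read-out is treated/control (T/C, %) with cures counted, reported at the optimal dose.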

[4] = tested on: P388; assay: Optimal dose per injection in mg/kg required to inhibit growth of P388 leukemia cells in mice; type: functional, Mus musculus; how it was run: as §1
[5] = tested on: L1210; assay: Tested in vitro against murine L1210 leukemia.; type: functional, cell-based; details: Mus musculus
[6] = tested on: B16; assay: Optimal dose per injection in mg/kg required to inhibit growth of murine B-16 melanoma in vivo; type: functional, Mus musculus
How it was run: (§2)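 Murine B-16 melanoma in vivo: tumor implanted ip, compound given ip on days 1–9 (ip/ip; D1–9), dosed as mg/kg per injection. Activity expressed as T/C (%) plus number of cures, taken at the optimal dose.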

[7] = tested on: B16; assay: Tested for activity against murine B-16 melanoma in mice and percent treated to the control values with the number of 60 day survivors; type: functional, Mus musculus; how it was run: as §2

Row | SMILES | IC50 [1] | Activity [2] | T/C [3] | Dose [4] | IC50 [5] | Optimal dose [6] | T/C [7]
1 | CCN(CC)CCn1nc2c3c(c(NCCN(C)C(=O)OCc4ccccc4)ccc31)C(=O)c1c(O)ccc(O)c1-2 | Not Active | – | – | – | – | – | –
2 | O=C(O)CCNc1ccc2c3c(nn2CCO)-c2ccccc2C(=O)c13 | Not Active | -1.6 | 98% | 25 mg/kg | – | – | –
3 | CN(CCNc1ccc2c3c(nn2CCNCCO)-c2c(O)ccc(O)c2C(=O)c13)C(=O)OCc1ccccc1 | Not Active | – | – | – | – | – | –
4 | CCN(CC)CCn1nc2c3c(c(NCCC(=O)O)ccc31)C(=O)c1ccccc1-2 | Not Active | -1.3 | 117% | 12.5 mg/kg | – | – | –
5 | CN(C)CCNCCn1nc2c3c(c(NCCNCCO)ccc31)C(=O)c1c(O)ccc(O)c1-2.Cl | – | >6.8 | 226% | 50 mg/kg | 1400 nM | – | –
6 | Cl.NCCCCCNc1ccc2c3c(nn2CCNCCO)-c2c(O)ccc(O)c2C(=O)c13 | Not Active | 1.5 | 150% | 100 mg/kg | – | – | –
7 | Cl.O=C1c2ccccc2-c2nn(CCNCCO)c3ccc(NCCO)c1c23 | – | 0.1 | 139% | 25 mg/kg | 750 nM | – | –
8 | Cl.NCCNc1ccc2c3c(nn2CCN)-c2c(O)ccc(O)c2C(=O)c13 | – | 5.6 | 221% | 12.5 mg/kg | 480 nM | – | –
9 | CCN(CC)CCCNc1ccc2c3c(nn2CCO)-c2ccccc2C(=O)c13.Cl | Not Active | -1.5 | 104% | 200 mg/kg | – | – | –
10 | Cl.O=C1c2c(O)ccc(O)c2-c2nn(CCO)c3ccc(NCCN4CCOCC4)c1c23 | – | -1.2 | 122% | 400 mg/kg | 1100 nM | – | –
11 | CN(C)CCn1nc2c3c(c(NCCCN)ccc31)C(=O)c1c(O)ccc(O)c1-2.Cl | – | 4.7 | 208% | 12.5 mg/kg | 540 nM | – | –
12 | CCN(CC)CCCCNc1ccc2c3c(nn2CCO)-c2ccccc2C(=O)c13.Cl | Not Active | -1.3 | 115% | 300 mg/kg | – | – | –
13 | CCN(CC)CC(O)Cn1nc2c3c(c(NCCNCCO)ccc31)C(=O)c1c(O)ccc(O)c1-2.Cl (configuration not stated) | – | 5.3 | 223% | 12.5 mg/kg | 840 nM | – | –
14 | Cl.NCCCNCCCCNCCCNc1ccc2c3c(nn2CCNCCO)-c2c(O)ccc(O)c2C(=O)c13 | Not Active | 0.6 | 145% | 12.5 mg/kg | – | – | –
15 | CN1CCN(c2ccc3c4c(nn3CCNCCO)-c3c(O)ccc(O)c3C(=O)c24)CC1.Cl | – | 3.8 | 192% | 12.5 mg/kg | 430 nM | – | –
16 | Cl.O=C1c2c(O)ccc(O)c2-c2nn(CCNCCO)c3ccc(NCCN4CCOCC4)c1c23 | – | 2.9 | 177% | 50 mg/kg | 650 nM | – | –
17 | Cl.O=C1c2c(O)ccc(O)c2-c2nn(CCCNCCO)c3ccc(NCCNCCO)c1c23 | Not Active | >7 | 275% | 100 mg/kg | – | – | –
18 | CCN(CC)CCNc1ccc2c3c(nn2C)-c2ccccc2C(=O)c13.Cl | – | -1.5 | 98% | 400 mg/kg | 670 nM | – | –
19 | CSCCn1nc2c3c(c(NCCNCCO)ccc31)C(=O)c1c(O)ccc(O)c1-2.Cl | Not Active | 0.3 | 140% | 6.25 mg/kg | – | – | –
20 | CN(C)CCNCCNc1ccc2c3c(nn2CC(O)CO)-c2c(O)ccc(O)c2C(=O)c13.Cl (configuration not stated) | – | 6.7 | 281% | 400 mg/kg | 2200 nM | – | –

Row | SMILES | IC50 [1] | Activity [2] | T/C [3] | Dose [4] | IC50 [5] | Optimal dose [6] | T/C [7]
21 | CCN(CC)CCn1nc2c3c(c(NCCNCCO)ccc31)C(=O)c1c(O)ccc(O)c1-2.Cl | – | >6.8 | 264% | 12.5 mg/kg | 130 nM | 6 mg/kg | –
22 | CCN(CC)CC(O)Cn1nc2c3c(c(NCCN)ccc31)C(=O)c1c(O)ccc(O)c1-2.Cl (configuration not stated) | Not Active | >6.7 | 262% | 6.25 mg/kg | – | – | –
23 | Cl.NCCNCCNc1ccc2c3c(nn2CCO)-c2c(O)ccc(O)c2C(=O)c13 | Not Active | 1.2 | 174% | 200 mg/kg | – | – | –
24 | CCN(CC)CCNc1ccc2c3c(nn2CCN(CC)CC)-c2c(O)ccc(O)c2C(=O)c13.Cl | – | 3.5 | 180% | 100 mg/kg | 550 nM | – | –
25 | Cl.O=C1c2ccccc2-c2nn(CCO)c3ccc(NCCN4CCNCC4)c1c23 | Not Active | -1.3 | 109% | 50 mg/kg | – | – | –
26 | CCN(CC)CCNc1ccc2c3c(nn2CCO)-c2c(O)ccc(O)c2C(=O)c13.Cl | – | 4.6 | 190% | 400 mg/kg | 730 nM | – | –
27 | CCN(CC)CCNc1ccc2c3c(nn2CCN(CC)CC)-c2ccccc2C(=O)c13.Cl | – | -1.4 | 106% | 50 mg/kg | 390 nM | – | –
28 | Cl.NCCCCNc1ccc2c3c(nn2CCNCCO)-c2c(O)ccc(O)c2C(=O)c13 | Not Active | 3.4 | 173% | 100 mg/kg | – | – | –
29 | COCCn1nc2c3c(c(NCCN)ccc31)C(=O)c1c(O)ccc(O)c1-2.Cl | Not Active | -0.6 | 127% | 50 mg/kg | – | – | –
30 | CCN(CC)CCCCCCCNc1ccc2c3c(nn2CCO)-c2ccccc2C(=O)c13.Cl | Not Active | -1.6 | 98% | 100 mg/kg | – | – | –
31 | CN(C)CCCn1nc2c3c(c(NCCN)ccc31)C(=O)c1c(O)ccc(O)c1-2.Cl | – | 6.6 | 230% | 12.5 mg/kg | 200 nM | – | –
32 | Cl.Cn1nc2c3c(c(NCCNCCO)ccc31)C(=O)c1ccccc1-2 | – | -0.2 | 136% | 100 mg/kg | 710 nM | – | –
33 | Cl.NCCCn1nc2c3c(c(NCCNCCO)ccc31)C(=O)c1c(O)ccc(O)c1-2 | – | >6.6 | – | 50 mg/kg | 160 nM | 6.25 mg/kg | 375%
34 | Cl.NCCNc1ccc2c3c(nn2CCO)-c2c(O)ccc(O)c2C(=O)c13 | – | 6.8 | 196% | 100 mg/kg | 480 nM | – | –
35 | CCN(CC)CCCCNc1ccc2c3c(nn2CCN(CC)CC)-c2ccccc2C(=O)c13.Cl | – | -1.4 | 107% | 25 mg/kg | 620 nM | – | –
36 | Cl.O=C1c2c(O)ccc(O)c2-c2nn(CCNCCO)c3ccc(NCCCNCCO)c1c23 | – | >6.8 | 254% | 6.25 mg/kg | 1800 nM | – | –
37 | Cl.O=C1c2ccccc2-c2nn(CCO)c3ccc(NCCN4CCOCC4)c1c23 | Not Active | -1.5 | 100% | 25 mg/kg | – | – | –
38 | CCN(CC)CCn1nc2c3c(c(NCCNC)ccc31)C(=O)c1ccccc1-2.Cl | – | 0.7 | 138% | 25 mg/kg | 27 nM | – | –
39 | CN(C)CCNCCNc1ccc2c3c(nn2CCCN)-c2c(O)ccc(O)c2C(=O)c13.Cl | – | 5.6 | 228% | 25 mg/kg | 640 nM | – | –
